ChEMBL document CHEMBL1123632, “Cardiotonic agents. 7. Inhibition of separated forms of cyclic nucleotide phosphodiesterase from guinea pig cardiac muscle by 4,5-dihydro-6-[4-(1H-imidazol-1-yl)phenyl]-3(2H)-pyridazinones and related compounds. Structure-activity relationships and correlation with in vivo positive inotropic …” (J Med Chem, 1987)

Experiments:
Canis familiaris = species: Canis familiaris; assay: Effective dose required to increase myocardial contractility in dog.; format: functional; settings: Canis lupus familiaris, Myocardium
Summary of the method: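 Anesthetized mongrel dogs (either sex): pentobarbital 35 mg/kg iv, then 5 mg kg⁻¹ h⁻¹ infusion. After 30-min control, compound in saline or dilute HCl/NaOH diluted with saline given iv over 1 min, cumulative half-log doses (typically four to six), 10–30 min apart.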

[1] = target: T1, cGMP-dependent 3',5'-cyclic phosphodiesterase (Homo sapiens, UniProt O00408); assay: Inhibition of cAMP PDE II enzyme in guinea pig at 1E-5M concentration; settings: Cavia porcellus; target entry is the homologue from another species
T1 sequence (O00408 whole entry): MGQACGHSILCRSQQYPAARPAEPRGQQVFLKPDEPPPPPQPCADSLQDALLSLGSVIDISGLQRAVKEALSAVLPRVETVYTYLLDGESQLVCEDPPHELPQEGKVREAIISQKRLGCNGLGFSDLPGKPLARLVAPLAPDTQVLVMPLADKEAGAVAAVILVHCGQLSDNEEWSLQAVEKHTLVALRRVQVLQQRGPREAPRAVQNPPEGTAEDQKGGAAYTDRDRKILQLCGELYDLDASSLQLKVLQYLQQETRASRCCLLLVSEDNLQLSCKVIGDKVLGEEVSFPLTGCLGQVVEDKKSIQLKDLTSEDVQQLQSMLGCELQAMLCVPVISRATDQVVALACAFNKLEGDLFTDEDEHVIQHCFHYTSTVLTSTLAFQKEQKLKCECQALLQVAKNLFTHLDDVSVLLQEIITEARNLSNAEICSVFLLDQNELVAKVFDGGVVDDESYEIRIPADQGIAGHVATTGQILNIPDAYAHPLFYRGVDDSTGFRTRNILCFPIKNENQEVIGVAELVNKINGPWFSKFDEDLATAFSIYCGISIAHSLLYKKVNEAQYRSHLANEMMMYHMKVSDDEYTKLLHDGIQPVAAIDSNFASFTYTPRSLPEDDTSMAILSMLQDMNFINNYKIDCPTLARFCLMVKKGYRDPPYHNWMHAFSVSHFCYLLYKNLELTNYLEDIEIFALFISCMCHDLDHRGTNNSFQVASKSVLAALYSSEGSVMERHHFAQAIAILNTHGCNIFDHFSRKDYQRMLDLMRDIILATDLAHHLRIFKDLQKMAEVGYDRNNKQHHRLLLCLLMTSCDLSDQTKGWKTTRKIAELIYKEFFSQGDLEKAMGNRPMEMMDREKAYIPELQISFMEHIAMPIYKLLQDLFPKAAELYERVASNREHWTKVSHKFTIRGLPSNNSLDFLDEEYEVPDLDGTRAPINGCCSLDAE

Phosphodiesterase 1 [2] = target: T2, Phosphodiesterase 1 (Homo sapiens, UniProt P54750+Q01064+Q14123); assay: Inhibition of cGMP PDE I enzyme in guinea pig at 1E-5M concentration; format: protein assay; settings: Cavia porcellus; target entry is the homologue from another species
Phosphodiesterase 1 [3] = target: T2, Phosphodiesterase 1; assay: Inhibition of cAMP PDE I enzyme in guinea pig at 1E-5M concentration; format: protein assay; settings: Cavia porcellus; target entry is the homologue from another species
[4] = target: T1, cGMP-dependent 3',5'-cyclic phosphodiesterase; assay: Inhibition of cGMP PDE II enzyme in guinea pig at 1E-5M concentration; settings: Cavia porcellus; target entry is the homologue from another species
Phosphodiesterase 3 [5] = target: T3, Phosphodiesterase 3 (Homo sapiens, UniProt Q14432+Q13370); assay: Inhibition of cAMP PDE III enzyme in guinea pig at 1E-5M concentration; format: protein assay; settings: Cavia porcellus; target entry is the homologue from another species
[6] = target: T1, cGMP-dependent 3',5'-cyclic phosphodiesterase; assay: Inhibitory concentration against cGMP PDE II enzyme in guinea pig; set-up: species or system Cavia porcellus; settings: target entry is the homologue from another species
[7] = target: T1, cGMP-dependent 3',5'-cyclic phosphodiesterase; assay: Inhibitory concentration against cAMP PDE II enzyme in guinea pig; set-up: species or system Cavia porcellus; settings: target entry is the homologue from another species
Phosphodiesterase 1 [8] = target: T2, Phosphodiesterase 1; assay: Inhibition of cAMP PDE I enzyme in guinea pig at 1E-4M concentration.; format: protein assay; settings: Cavia porcellus; target entry is the homologue from another species
Phosphodiesterase 1 [9] = target: T2, Phosphodiesterase 1; assay: Inhibition of cGMP PDE I enzyme in guinea pig at 1E-4M concentration; format: protein assay; settings: Cavia porcellus; target entry is the homologue from another species
Phosphodiesterase 3 [10] = target: T3, Phosphodiesterase 3; assay: Inhibition of cAMP PDE III enzyme in guinea pig at 1E-4M concentration.; format: protein assay; settings: Cavia porcellus; target entry is the homologue from another species
PDE I (Cavia porcellus) [11] = assay: Inhibitory concentration against cAMP PDE I enzyme in guinea pig
PDE I (Cavia porcellus) [12] = assay: Inhibitory concentration against cGMP PDE I enzyme in guinea pig
Phosphodiesterase 3 [13] = target: T3, Phosphodiesterase 3; assay: Inhibitory concentration against cAMP PDE III enzyme in guinea pig; format: protein assay, Cavia porcellus; settings: target entry is the homologue from another species
[14] = Ratio of IC50 values for PDE III and PDE II.
PDE II (Cavia porcellus) = assay: Inhibition of cAMP PDE II enzyme in guinea pig at 1E-4M concentration.
[15] = target: T1, cGMP-dependent 3',5'-cyclic phosphodiesterase; assay: Inhibition of cGMP PDE II enzyme in guinea pig at 1E-4M concentration; settings: Cavia porcellus; target entry is the homologue from another species

| inhibition [1] | inhibition (Phosphodiesterase 1 [2]) | inhibition (Phosphodiesterase 1 [3]) | inhibition [4] | inhibition (Phosphodiesterase 3 [5]) | IC50 [6] | IC50 [7] | inhibition (Phosphodiesterase 1 [8]) | inhibition (Phosphodiesterase 1 [9]) | inhibition (Phosphodiesterase 3 [10]) | IC50 (PDE I (Cavia porcellus) [11]) | IC50 (PDE I (Cavia porcellus) [12]) | IC50 (Phosphodiesterase 3 [13]) | Ratio [14] | inhibition (PDE II (Cavia porcellus)) | inhibition [15] | SMILES | ED50 (Canis familiaris) |
| --- | --- | --- | --- | --- | --- | --- | --- | --- | --- | --- | --- | --- | --- | --- | --- | --- | --- |
| 27% | 15% | 12% | 27% | – | – | – | – | – | – | – | – | – | – | – | – | O=C1CCC(c2ccc(-n3cccn3)cc2)=NN1 | – |
| 23% | 2% | 7% | 23% | 58% | – | – | – | – | – | – | – | – | – | – | – | Cc1csc(Nc2ccc(C3=NNC(=O)CC3)cc2)n1 | – |
| 20% | 13% | 0% | 21% | 68% | – | – | – | – | – | – | – | – | – | – | – | O=C1CCC(c2ccc(-n3cccc3)cc2)=NN1 | – |
| – | 27% | 30% | – | – | – | – | 52% | 56% | – | – | – | – | – | – | – | Oc1ccc(-c2ccc(-n3cnc4c3CCCC4)cc2)nn1 | – |
| 5% | 1% | 1% | 13% | 18% | 71 µM | 100 µM | 2% | 8% | 54% | > 1000 µM | > 1000 µM | 74 µM | 740 | 35% | 40% | CCC1CC(=O)NN=C1c1ccc(-n2ccnc2)cc1 (configuration not stated) | 1 mg/kg |
| 22% | 2% | 7% | 13% | 27% | – | – | – | – | – | – | – | – | – | – | – | CC1(C)CC(c2ccc(-n3ccnc3)cc2)=NNC1=O | – |
| 5% | 3% | 1% | 1% | 13% | 280 µM | 370 µM | 22% | 26% | 47% | > 1000 µM | > 1000 µM | 110 µM | 297 | 33% | 32% | CN1N=C(c2ccc(-n3ccnc3)cc2)CCC1=O | 1 mg/kg |
| 25% | 20% | 29% | 21% | 70% | – | – | – | – | – | – | – | – | – | – | – | O=C1CCC(c2ccc(-n3cnnc3)cc2)=NN1 | – |
| 14% | 7% | 9% | 9% | 59% | 92 µM | 170 µM | 51% | 53% | 76% | – | – | 3.5 µM | – | – | 44% | CCc1nc(C)cn1-c1ccc(C2=NNC(=O)CC2)cc1 | 0.1 mg/kg |
| 6% | – | 1% | 5% | 59% | 350 µM | 480 µM | 9% | 9% | 68% | – | – | 4.1 µM | – | – | 23% | O=C1CCC(c2ccc(-n3cnc(CO)c3)cc2)=NN1 | 0.034 mg/kg |
| 18% | 16% | 11% | 15% | 24% | – | – | – | – | – | – | – | – | – | – | – | NC(=O)c1cc(-c2ccc(-n3ccnc3)cc2)nnc1O | – |
| 31% | 20% | 18% | 33% | 58% | – | – | – | – | – | – | – | – | – | – | – | O=C1CCC(c2ccc(NC3=NCCS3)cc2)=NN1 | – |

The next lines start with the compound.

| SMILES | inhibition [1] | inhibition (Phosphodiesterase 1 [2]) | inhibition (Phosphodiesterase 1 [3]) | inhibition [4] | inhibition (Phosphodiesterase 3 [5]) | IC50 [6] | IC50 [7] | inhibition (Phosphodiesterase 1 [8]) | inhibition (Phosphodiesterase 1 [9]) | inhibition (Phosphodiesterase 3 [10]) | IC50 (PDE I (Cavia porcellus) [11]) | IC50 (PDE I (Cavia porcellus) [12]) | IC50 (Phosphodiesterase 3 [13]) | Ratio [14] | inhibition (PDE II (Cavia porcellus)) | inhibition [15] | ED50 (Canis familiaris) |
| --- | --- | --- | --- | --- | --- | --- | --- | --- | --- | --- | --- | --- | --- | --- | --- | --- | --- |
| Cc1[nH]c(=O)c(C#N)cc1-c1ccncc1 [MILRINONE] | – | – | – | – | – | – | – | – | – | – | – | – | – | – | – | – | 0.037 mg/kg |
| Cc1cc(=O)[nH]nc1-c1ccc(-n2ccnc2)cc1 | – | – | – | – | – | 170 µM | 210 µM | – | – | – | – | – | – | – | – | – | – |
| CC(=O)OCCN1N=C(c2ccc(-n3ccnc3)cc2)CCC1=O | 23% | 5% | 1% | 11% | 16% | – | – | – | – | – | – | – | – | – | – | – | – |
| CCc1nc(C)c(Br)n1-c1ccc(-c2ccc(O)nn2)cc1 | – | – | 20% | – | – | – | – | 64% | – | – | – | – | – | – | – | – | – |
| O=C1CCC(c2ccc(NC3=NCCN3)cc2)=NN1 | 28% | 33% | 33% | 16% | 58% | – | – | – | – | – | – | – | – | – | – | – | – |
| O=C1CCC(c2ccc(NC3=NCCO3)cc2)=NN1 | 9% | 6% | 3% | 4% | 54% | – | – | 26% | 12% | 68% | – | – | – | – | 36% | 31% | – |
| Oc1ccc(-c2ccc(-c3ncc[nH]3)cc2)nn1 | 10% | 10% | 8% | 7% | 51% | 180 µM | 190 µM | 18% | 23% | 69% | – | – | 12 µM | – | – | 41% | 0.017 mg/kg |
| O=C1CCC(c2ccc(-c3nn[nH]n3)cc2)=NN1 | 37% | 20% | 21% | 29% | 86% | – | – | – | – | – | – | – | – | – | – | – | – |
| CC1(C)CC(=O)NN=C1c1ccc(-n2ccnc2)cc1 | 17% | 5% | 2% | 6% | 47% | – | – | – | – | – | – | – | – | – | – | – | – |
| O=C1CCC(c2ccc(-n3ccnc3)cc2)=NN1Cc1ccccc1 | 22% | 13% | 1% | 18% | 47% | – | – | 39% | 33% | 79% | – | – | – | – | 70% | 70% | – |
| Cc1cc(O)nnc1-c1ccc(-n2ccnc2)cc1 | 4% | 4% | 0% | 8% | 26% | – | – | 24% | 14% | 64% | – | – | 50 µM | – | – | 39% | 1.1 mg/kg |
| O=C1NN=C(c2ccc(-n3ccnc3)cc2)C2CCCCC12 (configuration not stated) | 14% | 2% | 1% | 8% | 8% | 130 µM | 150 µM | 22% | 16% | 34% | – | – | 220 µM | – | – | 44% | 1 mg/kg |
| Cn1nc(-c2ccc(-n3ccnc3)cc2)ccc1=O | 16% | 9% | 1% | 12% | 20% | – | – | – | – | – | – | – | – | – | – | – | – |
| NNC(=O)c1cc(-c2ccc(-n3ccnc3)cc2)nnc1O | 20% | 4% | 6% | 12% | 21% | – | – | – | – | – | – | – | – | – | – | – | – |
| CSc1nccn1-c1ccc(C2=NNC(=O)CC2)cc1 | 10% | 13% | 7% | 12% | 57% | – | – | – | – | – | – | – | – | – | – | – | – |
| O=C1CCC(c2ccc(-n3cnc4c3CCCC4)cc2)=NN1 | 20% | 7% | 8% | 22% | 60% | 39 µM | 49 µM | 38% | 37% | 87% | – | – | 1.1 µM | – | – | 69% | 0.064 mg/kg |
